From ChEMBL document CHEMBL1127484, “5-Aryl-3-(alkylthio)-4H-1,2,4-triazoles as selective antagonists of strychnine-induced convulsions and potential antispastic agents” (J Med Chem, 1994) come the findings set out here.

Active and inactive are the calls of the source.

The test system of series [1] is Mus musculus. The series can be described thus: Effective dose required for antagonist activity against maximal electroshock induced seizures in mice when administered intraperitoneally. The series is classed as functional. To be noted: ip. The procedure, abridged: (§1)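 CD-1 male mice (18–26 g), groups of 5 or 10, housed individually, dosed ip in distilled H2O or H2O/Tween 80. Convulsant given 30 min later. Strychnine sulfate 2.7 mg/kg ip: protection = no tonic extension >15 min. MES 50 mA, 0.2 s, corneal: no tonic hind-limb extension. PTZ 60 mg/kg iv: no clonic seizures for 2 min. MPA 100 mg/kg iv: no seizures for 5 min. ED50 by quantal analysis from ≥4 doses, ≥10 mice each.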
Background: Protection in the maximal electroshock model is a classic sign of anticonvulsant action.

The subject of series [2] is Mus musculus. In words: Effective dose required for antagonist activity against pentylenetetrazole-induced seizures in mice when administered intraperitoneally. In kind it is functional. To be noted: ip. The procedure, abridged:
as §1

Series [3] has as its system Mus musculus. The series can be described thus: Effective dose required for antagonist activity against strychnine induced seizures in mice when administered intraperitoneally; Range is 32-50. In kind it is functional. The conditions noted are these: ip. The procedure, abridged:
as §1

The subject of series [4] is Mus musculus. In words: Effective dose required for antagonist activity against 3-mercaptopropionic-acid induced seizures in mice when administered intraperitoneally. The conditions noted are these: ip. The series is classed as functional. The procedure, abridged: as §1
Series [5] in a line: Dose encompassing the 50% lethal effect was recorded when administered intraperitoneally in mice. In kind it is ADME, organism-based. The conditions noted are these: mouse, in vivo, ip. The procedure, abridged: (§2)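 Deaths were recorded over the 7 days after dosing. The estimated LD50 was taken as the dose range spanning 50% lethality.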
Series [6] has as its system Mus musculus. The series can be described thus: Effective dose required for antagonist activity against 3-mercaptopropionic-acid-induced seizures in mice when administered intraperitoneally; Range 100-200. In kind it is functional. The conditions noted are these: ip. The procedure, abridged:
as §1

The test system of series [7] is Mus musculus. In words: Effective dose required for antagonist activity against pentylenetetrazole-induced seizures in mice when administered intraperitoneally; Range 100-200. In kind it is functional. The conditions noted are these: ip. The procedure, abridged: as §1
The test system of series [8] is Mus musculus. The series can be described thus: Effective dose required for antagonist activity against strychnine induced seizures in mice when administered intraperitoneally. In kind it is functional. The conditions noted are these: ip. The procedure, abridged:
as §1

The target in series [9] is T1, GABA-A receptor; anion channel (Rattus norvegicus) (UniProt O09028+P15431+P18506+P18508+P19969+P20236+P23574+P23576+P28471+P28473+P30191+P62813+P63079+P63138+Q91ZM7+Q9ES14). The series can be described thus: In vitro displacement of [3H]flunitrazepam at GABA-A benzodiazepine site in rat cortical membranes at 100 uM (Inactive). In kind it is cell membranes. The conditions noted are these: Membrane.

The target in series [10] is T1, GABA-A receptor; anion channel (Rattus norvegicus). In words: In vitro displacement of [35S]TBPS at GABA-A picrotoxin convulsant site in rat cortical membranes at 100 uM (Inactive). In kind it is cell membranes. The conditions noted are these: Membrane. A general note: In a radioligand displacement assay an active substance lowers the binding of a labelled ligand.

For series [11] the target is unchanged. In words: In vitro displacement of [3H]muscimol from GABA-A receptor in rat cortical membranes at 100 uM (Inactive). In kind it is cell membranes. To be noted: Membrane.
Series [12] addresses GABA B receptor (Rattus norvegicus) (UniProt Q9Z0U4+O88871). The series can be described thus: In vitro displacement of [3H]baclofen at GABA-B receptor in rat cortical membranes at 100 uM (Inactive). The series is classed as cell membranes. The conditions noted are these: Membrane.
Series [13] relates to Rattus norvegicus. In words: Effect of compound on […] function in spinal transected rats at 10 mg/Kg. In kind it is functional. The procedure, abridged: (§3)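 Spinal-transected rats, 5-10 weeks post-transection. Hind-limb activity recorded by transducer. Output integrated over the first 3 s after leg pull (stretch-evoked reflex function) and over the next 57 s (spontaneous hyperreflexia). Sessions were run before and after ip dosing. Test agent given as suspension in distilled H2O/1% Tween 80, or as solution in distilled H2O. Data expressed as % of control; paired t test or least-squared-means comparisons.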

For series [14], the system named is Rattus norvegicus. The series can be described thus: Effect of compound on reflux function in spinal transected rats at 20 mg/Kg. In kind it is functional. The gist of the method: as §3
Series [15] deals with Rattus norvegicus. The series can be described thus: Effect of compound on reflux function in spinal transected rats at 40 mg/Kg. The series is classed as functional. The gist of the method: as §3
Series [16] concerns Rattus norvegicus. In words: Effect of compound on reflux function in spinal transected rats at 5 mg/Kg. The series is classed as functional. The gist of the method:
as §3

Series [17] concerns Rattus norvegicus. In words: Effect of compound on hyperreflexia in spinal transected rats at 10 mg/Kg. The series is classed as functional. The procedure, abridged: as §3
In series [18] the test system is Rattus norvegicus. The series can be described thus: Effect of compound on hyperreflexia in spinal transected rats at 20 mg/Kg. The series is classed as functional. The gist of the method:
as §3

The target in series [19] is Gamma-aminobutyric acid receptor subunit gamma-1 (Rattus norvegicus) (UniProt P23574). The series can be described thus: Enhancement of 1 uM muscimol-stimulated 36Cl- uptake into rat cerebellar membrane. To be noted: Cerebellum. The series is classed as functional. The gist of the method: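 Rat cerebellar membrane vesicles (adult male Sprague-Dawley) in HEPES/Tris buffer, pH 7.5. Preincubated on ice for 15 min with vehicle (0.2% DMSO) or 10 μM compound, then 5 min at 34 °C. 36Cl uptake run for 3 s with 1 μM muscimol and stopped by ice-cold 100 μM picrotoxin buffer plus filtration. Muscimol-stimulated uptake = uptake minus uptake without muscimol, in nmol/mg protein/3 s. Mean ± SEM, n = 3; Student's t test.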

Series [20] relates to Rattus norvegicus. In words: Effect of compound on hyperreflexia in spinal transected rats at 40 mg/Kg. In kind it is functional. The procedure, abridged: as §3
The test system of series [21] is Mus musculus. In words: Effective dose required for antagonist activity against maximal electroshock induced seizures in mice when administered intraperitoneally; Range is 50-100. In kind it is functional. The conditions noted are these: ip. The procedure, abridged:
as §1

In series [22] the test system is Mus musculus. In words: Effective dose required for antagonist activity against pentylenetetrazole-induced seizures in mice when administered intraperitoneally; Range is 50-100. In kind it is functional. The conditions noted are these: ip. The procedure, abridged:
as §1

Series [23] is described as follows: Dose encompassing the 50% lethal effect was recorded when administered intraperitoneally in mice; Range is 400-800. To be noted: mouse, in vivo, ip. In kind it is ADME, organism-based. The gist of the method: as §2
In series [24] the test system is Mus musculus. The series can be described thus: Effective dose required for antagonist activity against 3-mercaptopropionic-acid-induced seizures in mice when administered intraperitoneally; Range is 50-100. The series is classed as functional. To be noted: ip. The procedure, abridged: as §1
Series [25] has as its system Mus musculus. In words: Effective dose required for antagonist activity against pentylenetetrazole-induced seizures in mice when administered intraperitoneally; Range is 25-50. The series is classed as functional. The conditions noted are these: ip. The gist of the method: as §1

Gamma-aminobutyric acid receptor subunit gamma-1 (Rattus norvegicus), sequence (P23574 whole entry): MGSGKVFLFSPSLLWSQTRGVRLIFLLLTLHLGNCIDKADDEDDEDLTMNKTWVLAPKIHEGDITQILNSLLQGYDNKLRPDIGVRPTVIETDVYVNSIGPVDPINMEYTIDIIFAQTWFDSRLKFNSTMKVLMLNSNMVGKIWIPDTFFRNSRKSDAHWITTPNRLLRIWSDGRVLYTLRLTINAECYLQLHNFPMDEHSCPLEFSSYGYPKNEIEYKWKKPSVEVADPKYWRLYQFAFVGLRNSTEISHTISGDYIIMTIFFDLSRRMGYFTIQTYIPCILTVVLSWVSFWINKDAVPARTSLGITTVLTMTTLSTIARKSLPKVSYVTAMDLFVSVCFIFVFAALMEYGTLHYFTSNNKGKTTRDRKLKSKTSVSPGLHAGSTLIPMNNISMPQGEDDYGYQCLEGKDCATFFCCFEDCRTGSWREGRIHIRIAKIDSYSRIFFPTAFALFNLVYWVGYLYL

Usually ED50 stands for the dose at which the effect has come halfway, by size or by number of responders. For orientation: LD50 means the dose at which mortality reaches 50%. A higher LD50 goes with a less toxic substance. In the case of `Cn1c(-c2cccs2)nnc1[S+](C)[O-]` (stereo unspecified), the ED50 in series [1] was over 200 mg/kg; in series [2] it was over 200 mg/kg; in [3], 50 mg/kg; in [4], over 200 mg/kg. Moreover, the LD50 in series [5] was over 800 mg/kg.
For the compound `CSc1nnc(-c2ccccc2)n1C`, the ED50 in series [6] was 200 mg/kg; in [1], over 200 mg/kg; in [7] it was 200 mg/kg; in series [8] it was 37.8 mg/kg. The LD50 in series [5] is over 800 mg/kg.
As for `Cn1c(-c2ccccc2)nnc1S(C)(=O)=O`, the Displacement entry in [9], in series [10], in series [11] and in series [12] was “inactive” in each case. Further, the figures for the ED50 in series [1], in series [2] and in [4] were over 200 mg/kg, 55 mg/kg and over 200 mg/kg, respectively. Besides, the LD50 in series [5] was over 800 mg/kg. For the same compound, the Control in series [13] is 116%; in series [14], 114%; in [15], 87%; in series [16], 101%; in [17] it was 46%; in series [18], 78%. In addition, in [20], the Control stood at 43%. In series [19], the Uptake (nM 3s-1 (mg of protein)-1) amounted to 3.82.
For the compound `Cn1nc(-c2ccccc2)nc1[S+](C)[O-]` (stereo unspecified), the ED50 in series [21] was 100 mg/kg; in series [22], 100 mg/kg; in series [8] it was over 200 mg/kg; in series [4], over 200 mg/kg. Besides, the LD50 in series [23] was found to be 800 mg/kg.
`CCn1c(SC)nnc1-c1ccc(Cl)cc1`: the 50% effective dose (ED50) in series [24] is 100 mg/kg; in [1] it was over 50 mg/kg; in series [25], 50 mg/kg; in series [8], 26.7 mg/kg. Further, the LD50 in [5] is over 800 mg/kg.
